Assay results: ChEMBL document CHEMBL4130342, “New semi-synthetic analogs of oleuropein show improved anticancer activity in vitro and in vivo” (Eur J Med Chem, 2017)
pIC50: −log10 of the molar value.

Key:
Mus musculus [1] = experiment: (§1) In vivo induction of tumor-reactive immune response in C57BL/6 mouse allografted with mouse B16-F1 cells assessed as splenocyte-mediated mouse WEHI 164 cell lysis at 300 ug, ip administered every other day up to day 29 measured on day 29 post last dose by flow cytometric method (reference value: 1.2 to 1.6); type: functional
Summary of the method: (§2)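 Male C57BL/6 mice (6-8 wk) were injected sc in the right flank with 10⁵ B16.F1 cells in PBS on day 0. From day 11, when tumors were palpable, they received ip doses in 200 µL PBS every other day (8 doses; 5 mice/group). On day 29, splenocytes were co-cultured unstimulated with targets at E:T 100:1 for 6 h at 37°C. CD107a/b MFI was read by flow cytometry, 2 mice/group tested individually.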

PBMC [2] = experiment: Induction of apoptosis in human PBMC assessed as late apoptotic cells at 300 ug/ml after 24 hrs by propidium iodide staining-based flow cytometric method (reference value: 0.6%); type: cell-based
PBMC [3] = experiment: Induction of apoptosis in human PBMC assessed as necrotic cells at 150 ug/ml after 24 hrs by propidium iodide staining-based flow cytometric method (reference value: 1%); type: cell-based
PBMC [4] = experiment: Induction of apoptosis in human PBMC assessed as late apoptotic cells at 150 ug/ml after 24 hrs by propidium iodide staining-based flow cytometric method (reference value: 0.6%); type: cell-based
Mus musculus [5] = experiment: as §1, with “splenocyte-mediated syngeneic” for “splenocyte-mediated”, “B16-F1” for “WEHI 164”, “3.3” for “1.2”, “3.9)” for “1.6)”; type: functional; summary of the method: as §2
B16-F1 [6] = experiment: Antiproliferative activity against mouse B16-F1 cells after 72 hrs by MTT reduction assay; type: functional, cell-based; conditions: B16-F1, 72 h
Summary of the method: (§3)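 MTT reduction assay; adherent lines left to adhere overnight, suspension lines (HL-60, K562) seeded on the day. […] Incubation was 72 h at 37°C, with MTT added for the last 4 h. OD read at 545 nm (reference 690 nm). IC50 from 100(A0-A)/A0=50; means ± SD of 3 independent experiments.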

B16-F1 [7] = experiment: Induction of apoptosis in mouse B16-F1 cells assessed as late apoptotic cells at 283.90 uM after 48 hrs by propidium iodide staining-based flow cytometric method (reference value: 0.5%); type: functional
B16-F1 [8] = experiment: Antitumor activity against mouse B16-F1 cells allografted in C57BL/6 mouse assessed as tumor volume at 600 ug, ip administered every other day up to day 29 measured on day 29 post last dose (reference value: 2.83 cm'3); type: functional
Summary of the method: (§4)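 Male C57BL/6 mice, 6-8 weeks old, received 10^5 B16.F1 cells sc in the right flank on day 0. From day 11 (palpable tumors), 5 mice/group were randomized and given ip doses in 200 µL PBS every other day, 8 doses in total, up to day 29. Control group received PBS. Tumors were measured by caliper every two days; volume = 1/2(length × width²).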

Mus musculus [9] = experiment: as §1, with “600” for “300”; type: functional; summary of the method: as §2
B16-F1 [10] = experiment: Antitumor activity against mouse B16-F1 cells allografted in C57BL/6 mouse assessed as tumor volume at 300 ug, ip administered every other day up to day 29 measured on day 29 post last dose (reference value: 2.83 cm'3); type: functional; summary of the method: as §4
HL-60 = experiment: Antiproliferative activity against human HL60 cells after 72 hrs by MTT reduction assay; type: functional, cell-based; conditions: HL-60, 72 h; summary of the method: as §3
B16-F1 [11] = experiment: Induction of apoptosis in mouse B16-F1 cells assessed as necrotic cells at 283.90 uM after 72 hrs by propidium iodide staining-based flow cytometric method (reference value: 2.5%); type: functional
B16-F1 [12] = experiment: Induction of apoptosis in mouse B16-F1 cells assessed as early apoptotic cells at 283.90 uM after 48 hrs by propidium iodide staining-based flow cytometric method (reference value: 0.2%); type: functional

## C/C=C1/[C@H](O[C@@H]2O[C@H](CO)[C@@H](O)[C@H](O)[C@H]2O)OC=C(C(=O)OC)[C@H]1CC(=O)OCCc1ccc(O)c(O)c1 [OLEUROPEIN]
Mus musculus [1]
  Flu intensity: 1.1 - 1.3
PBMC [2]
  Activity: 1.9%
PBMC [3]
  Activity: 2.5%
PBMC [4]
  Activity: 1.5%
Mus musculus [5]
  Flu intensity: 3.2 - 3.9
B16-F1 [6]
  pIC50: 3.55
B16-F1 [7]
  Activity: 9.8%
B16-F1 [8]
  Activity: 2.33 cm3
Mus musculus [9]
  Flu intensity: 2.5 - 2.7
B16-F1 [10]
  Activity: 2.41 cm3
HL-60
  pIC50: 4.27
B16-F1 [11]
  Activity: 21.8%
B16-F1 [12]
  Activity: 13.6%
